Measurements pooled from the literature.
Compare with care: the assays were run in different laboratories.
Target: Protein kinase C delta type (PRKCD, Homo sapiens, UniProt Q05655)

| SMILES | read-out | technique | concentration | remaining binding |
| --- | --- | --- | --- | --- |
| O=C(Nc1c[nH]nc1C(=O)NC1CCNCC1)c1cc(F)cc(F)c1 | binding | competition with immobilised ligand | 1 µM | 100% |
| O=C(c1ccc(Nc2ncc(Cl)c(-c3cc4ccccc4s3)n2)cc1)N1CCC(N2CCCC2)CC1 | binding | competition with immobilised ligand | 1 µM | 32% |
| FC(F)(F)Oc1cccc(-c2cnc3ccc(-c4ccncc4)nn23)c1 | cell-free assay | competition with immobilised ligand | 5 µM | 71% |
| O=C(c1ccc(Nc2ncc(Cl)c(-c3ccc(Cl)s3)n2)cc1)N1CCC(N2CCCC2)CC1 | binding | competition with immobilised ligand | 1 µM | 48% |
| CN1CCN(c2cnc3c(C4CCN(C(=O)c5ccc(OC(F)(F)F)cc5N)CC4)ncnc3c2)CC1 | cell-free assay | competition with immobilised ligand | 1 µM | 100% |
| COc1cnc(Nc2cccc(S(N)(=O)=O)c2)nc1N1CCN(c2ccccc2)C(=O)C1 | binding | competition with immobilised ligand | 1 µM | 100% |
| CS(=O)(=O)N1CCCC(NC(=O)[C@H](CCC2CCCCC2)NC(=O)c2ccc(CNc3ncnc4c3nnn4-c3ccccc3)cc2)C1 (stereo partly drawn) | cell-free assay | competition with immobilised ligand | 0.1 µM | 80% |
| CC1CCCN1c1nccc(-c2cnn3ncccc23)n1 (stereo not drawn) | binding | – | 1 µM | 100% |
| CCN1CCN(Cc2ccc(C(=O)Nc3ccc(C)c(Oc4ccc5c(c4)CC(=O)N5)c3)cc2C(F)(F)F)CC1 | binding | competition with immobilised ligand | 1 µM | 96% |
| O=C(NCCCN1CCOCC1)c1ccc(Nc2nccc(-c3cc4ccccc4s3)n2)cc1 | binding | competition with immobilised ligand | 1 µM | 81% |
| C[C@H](c1ccnc(Nc2nc3ccc(-c4cc(N(C)C)ncn4)cc3[nH]2)c1)N1CCN(C(=O)CC(F)(F)F)CC1 | cell-free assay | competition with immobilised ligand | 0.1 µM | 100% |
| N[C@H]1CCN(c2nccc(-c3cnn4ncccc34)n2)C1 | binding | – | 1 µM | 100% |
| Nc1ncc2c(n1)-c1c([nH]c3ccc(C#CC4CC4)cc13)CCCC2 | binding | competition with immobilised ligand | 1 µM | 97% |
| CN(C)c1nccc(-c2cnn3ncccc23)n1 | binding | – | 1 µM | 100% |
| O=C1NC(c2ccccn2)Sc2ccccc21 (stereo not drawn) | cell-free assay | competition with immobilised ligand | 1 µM | 71% |
| CN(c1nccc(-c2cnn3ncccc23)n1)C1CC1 | binding | – | 1 µM | 85% |
| CCCOc1ccc([C@@H]2[C@@H](C(=O)O)[C@H](c3ccc4c(c3)OCO4)CN2CC(=O)Nc2c(CC)cccc2CC)cc1 | cell-free assay | competition with immobilised ligand | 1 µM | 100% |
| C[C@H]1CCN(c2nccc(-c3cnn4ncccc34)n2)C1 | binding | – | 1 µM | 100% |
| O=C(N[C@H]1CCCCC/C=C\C2C[C@@]2(C(=O)O)NC(=O)[C@@H]2C[C@@H](Oc3ccncc3)CN2C1=O)OC1CCCC1 (stereo partly drawn) | cell-free assay | competition with immobilised ligand | 1 µM | 100% |
| CN(C)c1ncc(F)c(-c2cnn3ncccc23)n1 | binding | – | 1 µM | 100% |
| COc1ncc2cc3ccccc3nc2c1C#N | cell-free assay | competition with immobilised ligand | 5 µM | 75% |
